Measured values from different studies.
Organism: Staphylococcus aureus

CN[C@H](CC(C)C)C(=O)N[C@H]1C(=O)N[C@@H](CC(N)=O)C(=O)N[C@H]2C(=O)N[C@H]3C(=O)N[C@H](C(=O)N[C@H](C(=O)O)c4cc(O)cc(O)c4-c4cc3ccc4O)[C@H](O)c3ccc(c(Cl)c3)Oc3cc2cc(c3O[C@@H]2O[C@H](CO)[C@@H](O)[C@H](O)[C@H]2O[C@H]2C[C@](C)(N)[C@H](O)[C@H](C)O2)Oc2ccc(cc2Cl)[C@H]1O gave an MIC90 of 2 µg/mL (microbial growth; MRSA; clinical isolate).
For CCCS(=O)(=O)Oc1cc(C=NNC(=O)CSc2nc3ccc(Cl)cc3c(=O)n2-c2ccccc2)ccc1OC, the inhibition zone was 2 mm (microbial growth, well diffusion; MRSA; 20 µg/mL).
The inhibition zone of O=C(/C=C/C=C/c1ccccc1)c1ccccc1OCc1ccc(Cl)c(Cl)c1 is reported as 7 mm (microbial growth, well diffusion; MTCC96; 1000 µg/mL, 18 h).
The MIC90 of CC1(C)S[C@@H]2[C@H](NC(=O)[C@H](N)c3ccccc3)C(=O)N2[C@H]1C(=O)O is reported as 64 µg/mL (microbial growth; MSSA; clinical isolate).
O=C(O)c1cn(C2CC2)c2cc(N3CCNCC3)c(F)cc2c1=O has an MIC90 of 3.13 µM (microbial growth, broth dilution).
The MIC50 of COc1ccc2cc3[n+](cc2c1OC)CCc1cc2c(cc1-3)OCO2 is reported as 72 µM (microbial growth; 24 h).
CCCS(=O)(=O)Oc1ccc(C=NNC(=O)CSc2nc3ccc(Cl)cc3c(=O)n2-c2ccccc2)cc1 gave an inhibition zone of 2 mm (microbial growth, well diffusion; MRSA; 20 µg/mL).
For CC[C@H]1OC(=O)[C@H](C)[C@@H](O[C@H]2C[C@@](C)(OC)[C@@H](O)[C@H](C)O2)[C@H](C)[C@@H](O[C@@H]2O[C@H](C)C[C@H](N(C)C)[C@H]2O)[C@](C)(O)C[C@@H](C)/C(=N\OCOCCOC)[C@H](C)[C@@H](O)[C@]1(C)O, the MIC90 was 64 µg/mL (microbial growth; MRSA; clinical isolate).
With O=C(O)c1cn(C2CC2)c2cc(N3CCNCC3)c(F)cc2c1=O the inhibition zone was 3 mm (microbial growth, well diffusion; MRSA; 20 µg/mL).
C=C[C@]1(C)C[C@@H](OC(=O)CS[C@@H]2C[C@H]3CC[C@@H](C2)N3C)[C@]2(C)[C@H](C)CC[C@]3(CCC(=O)[C@H]32)[C@@H](C)[C@@H]1O gave an MIC90 of 0.125 µg/mL (microbial growth; MRSA; clinical isolate).
CN1CCN(CCCN2c3ccccc3Sc3ccc(Cl)cc32)CC1 gave an MBC of 64 µg/mL (microbial killing, broth dilution; ATCC43300; 18 h).
With COc1cc2c(cc1OC)-c1cc3ccc(OC)c(OC)c3c[n+]1CC2 the MIC50 was 205 µM (microbial growth; 24 h).
[H]/N=C(/N)N[C@H]1[C@H](O)[C@@H](O)[C@H](O[C@@H]2O[C@@H](C)[C@](O)(C=O)[C@H]2O[C@@H]2O[C@@H](CO)[C@H](O)[C@@H](O)[C@@H]2NC)[C@@H](N/C(N)=N\[H])[C@@H]1O gave an inhibition zone of 24 mm (microbial growth, well diffusion; MTCC96; 1000 µg/mL, 18 h).
Nc1ccc(S(=O)(=O)Nc2ncccn2)cc1 gave an inhibition zone of 2 mm (microbial growth, well diffusion; MRSA; 20 µg/mL).
O=C(/C=C/C=C/c1ccccc1)c1ccccc1OCc1ccc(Cl)cc1 has an inhibition zone of 7 mm (microbial growth, well diffusion; MTCC96; 1000 µg/mL, 18 h).
For CC(=O)NC[C@H]1CN(c2ccc(N3CCOCC3)c(F)c2)C(=O)O1, the MIC90 was 2 µg/mL (microbial growth; MSSA; clinical isolate).
The inhibition zone of COc1ccc(C=NNC(=O)CSc2nc3c(C)cccc3c(=O)n2-c2ccccc2)cc1OS(C)(=O)=O is reported as 3 mm (microbial growth, well diffusion; MRSA; 20 µg/mL).
With CN(C)CCCN1c2ccccc2Sc2ccc(C(F)(F)F)cc21 the MBC was 64 µg/mL (microbial killing, broth dilution; ATCC43300; 18 h).
